Tests used:
Type in all cases: functional
[1] = tested on: K562; test: Cytotoxicity against human K562 cells assessed as cell growth at 10 uM
How it was run: (§1)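 Single-dose screen at 10 μM across the 60-cell-line panel. Cells grown in RPMI 1640 with 5% FBS and 2 mM L-glutamine, seeded at 5,000–40,000 cells/well according to doubling time, and treated 24 h later. Exposure lasted 48 h at 37 °C, 5% CO₂. Adherent cells were fixed with cold TCA, suspension cells were fixed settled, and both were stained with SRB and read at 515 nm. Growth % was recorded, with inhibition % = 100 − growth %.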

[2] = tested on: MOLT-4; test: Cytotoxicity against human MOLT4 cells assessed as cell growth at 10 uM; how it was run: as §1
[3] = tested on: SR; test: Cytotoxicity against human SR cells assessed as cell growth at 10 uM; how it was run: as §1
[4] = tested on: EKVX; test: Cytotoxicity against human EKVX cells assessed as cell growth at 10 uM
How it was run: (§2)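 Single-concentration screen at 10 μM across the 60-cell-line panel (nine tissue types); growth percentage recorded per cell line, with inhibition taken as 100 minus growth percentage.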

[5] = tested on: HOP-62; test: Cytotoxicity against human HOP62 cells assessed as cell growth at 10 uM; how it was run: as §2
[6] = tested on: NCI-H226; test: Cytotoxicity against human NCI-H226 cells assessed as cell growth at 10 uM; how it was run: as §1
[7] = tested on: NCI-H322M; test: Cytotoxicity against human NCI-H322M cells assessed as cell growth at 10 uM; how it was run: as §1
[8] = tested on: NCI-H460; test: Cytotoxicity against human NCI-H460 cells assessed as cell growth at 10 uM; how it was run: as §1
[9] = tested on: NCI-H522; test: Cytotoxicity against human NCI-H522 cells assessed as cell growth at 10 uM; how it was run: as §1
[10] = tested on: HCC 2998; test: Cytotoxicity against human HCC2998 cells assessed as cell growth at 10 uM; how it was run: as §2
[11] = tested on: HCT-116; test: Cytotoxicity against human HCT116 cells assessed as cell growth at 10 uM; how it was run: as §2
[12] = tested on: HCT-15; test: Cytotoxicity against human HCT15 cells assessed as cell growth at 10 uM; how it was run: as §2
[13] = tested on: HT-29; test: Cytotoxicity against human HT-29 cells assessed as cell growth at 10 uM; how it was run: as §2
[14] = tested on: SF-268; test: Cytotoxicity against human SF268 cells assessed as cell growth at 10 uM; how it was run: as §1
[15] = tested on: SF-295; test: Cytotoxicity against human SF295 cells assessed as cell growth at 10 uM; how it was run: as §1
[16] = tested on: SNB-75; test: Cytotoxicity against human SNB75 cells assessed as cell growth at 10 uM; how it was run: as §1
[17] = tested on: U-251; test: Cytotoxicity against human U251 cells assessed as cell growth at 10 uM; how it was run: as §1
[18] = tested on: LOX IMVI; test: Cytotoxicity against human LOXIMVI cells assessed as cell growth at 10 uM; how it was run: as §1
[19] = tested on: Malme-3M; test: Cytotoxicity against human MALME-3M cells assessed as cell growth at 10 uM; how it was run: as §1
[20] = tested on: M14; test: Cytotoxicity against human M14 cells assessed as cell growth at 10 uM; conditions: Homo sapiens, M14; read-out: Activity; how it was run: as §1
[21] = tested on: SK-MEL-2; test: Cytotoxicity against human SK-MEL-2 cells assessed as cell growth at 10 uM; conditions: Homo sapiens, SK-MEL-2; read-out: Activity; how it was run: as §1
[22] = tested on: SK-MEL-5; test: Cytotoxicity against human SK-MEL-5 cells assessed as cell growth at 10 uM; conditions: Homo sapiens, SK-MEL-5; read-out: Activity; how it was run: as §1
[23] = tested on: UACC-62; test: Cytotoxicity against human UACC62 cells assessed as cell growth at 10 uM; conditions: Homo sapiens, UACC-62; read-out: Activity; how it was run: as §1
[24] = tested on: IGROV-1; test: Cytotoxicity against human IGROV1 cells assessed as cell growth at 10 uM; conditions: Homo sapiens, IGROV-1; read-out: Activity; how it was run: as §1
[25] = tested on: OVCAR-3; test: Cytotoxicity against human OVCAR-3 cells assessed as cell growth at 10 uM; conditions: Homo sapiens, OVCAR-3; read-out: Activity; how it was run: as §1
[26] = tested on: OVCAR-4; test: Cytotoxicity against human OVCAR4 cells assessed as cell growth at 10 uM; how it was run: as §1
[27] = tested on: OVCAR-5; test: Cytotoxicity against human OVCAR5 cells assessed as cell growth at 10 uM; how it was run: as §1
[28] = tested on: OVCAR-8; test: Cytotoxicity against human OVCAR8 cells assessed as cell growth at 10 uM; conditions: Homo sapiens, OVCAR-8; read-out: Activity; how it was run: as §1
[29] = tested on: NCI/ADR-RES; test: Cytotoxicity against human NCI/ADR-RES cells assessed as cell growth at 10 uM; conditions: Homo sapiens, NCI/ADR-RES; read-out: Activity; how it was run: as §1
[30] = tested on: SK-OV-3; test: Cytotoxicity against human SKOV3 cells assessed as cell growth at 10 uM; conditions: Homo sapiens, SK-OV-3; read-out: Activity; how it was run: as §1
[31] = tested on: 786-0; test: Cytotoxicity against human 786-0 cells assessed as cell growth at 10 uM; conditions: Homo sapiens, 786-0; read-out: Activity; how it was run: as §2
[32] = tested on: ACHN; test: Cytotoxicity against human ACHN cells assessed as cell growth at 10 uM; conditions: Homo sapiens, ACHN; read-out: Activity; how it was run: as §2
[33] = tested on: TK-10; test: Cytotoxicity against human TK10 cells assessed as cell growth at 10 uM; conditions: Homo sapiens, TK-10; read-out: Activity; how it was run: as §1
[34] = tested on: PC-3; test: Cytotoxicity against human PC3 cells assessed as cell growth at 10 uM; conditions: Homo sapiens, PC-3; read-out: Activity; how it was run: as §1
[35] = tested on: DU-145; test: Cytotoxicity against human DU145 cells assessed as cell growth at 10 uM; conditions: Homo sapiens, DU-145; read-out: Activity; how it was run: as §2
[36] = tested on: MCF7; test: Cytotoxicity against human MCF7 cells assessed as cell growth at 10 uM; conditions: Homo sapiens, MCF7; read-out: Activity; how it was run: as §1
[37] = tested on: BT-549; test: Cytotoxicity against human BT549 cells assessed as cell growth at 10 uM; how it was run: as §2
[38] = tested on: T47D; test: Cytotoxicity against human T47D cells assessed as cell growth at 10 uM; conditions: Homo sapiens, T47D; read-out: Activity; how it was run: as §1
[39] = tested on: MDA-MB-468; test: Cytotoxicity against human MDA-MB-468 cells assessed as cell growth at 10 uM; conditions: Homo sapiens, MDA-MB-468; read-out: Activity; how it was run: as §1

Compound `FC(F)(F)c1cc(Nc2nccc(-c3ccc(Nc4ccccc4)nc3)n2)cc(C(F)(F)F)c1` has a growth at 10 µM ([1]; Homo sapiens, K562, read-out: Activity) of 92.9%, a growth at 10 µM ([2]; Homo sapiens, MOLT-4, read-out: Activity) of 87.6% and a growth at 10 µM ([3]; Homo sapiens, SR, read-out: Activity) of 90%. It also gave a growth at 10 µM ([4]; Homo sapiens, EKVX, read-out: Activity) of 108%, a growth at 10 µM ([5]; Homo sapiens, HOP-62, read-out: Activity) of 94% and a growth at 10 µM ([6]; Homo sapiens, NCI-H226, read-out: Activity) of 98%. For the same compound, the growth at 10 µM ([7]; Homo sapiens, NCI-H322M, read-out: Activity) was 96.6%, the growth at 10 µM ([8]; Homo sapiens, NCI-H460, read-out: Activity) was 109% and the growth at 10 µM ([9]; Homo sapiens, NCI-H522, read-out: Activity) was 96.5%. The growth at 10 µM ([10]; Homo sapiens, HCC 2998, read-out: Activity) was 100%, the growth at 10 µM ([11]; Homo sapiens, HCT-116, read-out: Activity) was 108% and the growth at 10 µM ([12]; Homo sapiens, HCT-15, read-out: Activity) was 97.4%. It also gave a growth at 10 µM ([13]; Homo sapiens, HT-29, read-out: Activity) of 99.8%, a growth at 10 µM ([14]; Homo sapiens, SF-268, read-out: Activity) of 107% and a growth at 10 µM ([15]; Homo sapiens, SF-295, read-out: Activity) of 112%. The growth at 10 µM ([16]; Homo sapiens, SNB-75, read-out: Activity) was 86.5%, the growth at 10 µM ([17]; Homo sapiens, U-251, read-out: Activity) was 104% and the growth at 10 µM ([18]; Homo sapiens, LOX IMVI, read-out: Activity) was 103%. The growth at 10 µM ([19]; Homo sapiens, Malme-3M, read-out: Activity) was 117%, the growth at 10 µM [20] was 111% and the growth at 10 µM [21] was 92.1%. For the same compound, the growth at 10 µM [22] was 99.1%, the growth at 10 µM [23] was 99.1% and the growth at 10 µM [24] was 102%. The growth at 10 µM [25] was 119%, the growth at 10 µM ([26]; Homo sapiens, OVCAR-4, read-out: Activity) was 105% and the growth at 10 µM ([27]; Homo sapiens, OVCAR-5, read-out: Activity) was 97.3%. The growth at 10 µM [28] was 97.2%, the growth at 10 µM [29] was 102% and the growth at 10 µM [30] was 89.9%. For the same compound, the growth at 10 µM [31] was 105%, the growth at 10 µM [32] was 91.3% and the growth at 10 µM [33] was 119%. The growth at 10 µM [34] was 95.2%, the growth at 10 µM [35] was 111% and the growth at 10 µM [36] was 75.4%. It also gave a growth at 10 µM ([37]; Homo sapiens, BT-549, read-out: Activity) of 105%, a growth at 10 µM [38] of 84.5% and a growth at 10 µM [39] of 89.6%.
`CC(=O)c1ccccc1-c1ccc(-c2ccnc(NC(=O)Nc3cc(C(F)(F)F)cc(C(F)(F)F)c3)n2)cn1.Cl` showed an Activity [1] of 80.11%, an Activity [2] of 93.09% and an Activity [3] of 97.1%. The Activity [4] was 87.92%, the Activity [5] was 90.22% and the Activity [6] was 103.94%. The Activity [7] was 92.06%, the Activity [8] was 93.37% and the Activity [9] was 77.27%. For the same compound, the Activity [10] was 88.79%, the Activity [11] was 81.77% and the Activity [12] was 95.89%. For the same compound, the Activity [13] was 95.08%, the Activity [14] was 83.42% and the Activity [15] was 80.92%. The Activity [16] was 77.47%, the Activity [17] was 86.33% and the Activity [18] was 94.42%. The Activity [19] was 85.32%, the growth at 10 µM [20] was 98.2% and the growth at 10 µM [21] was 78.8%. For the same compound, the growth at 10 µM [22] was 103%, the growth at 10 µM [23] was 94.3% and the growth at 10 µM [24] was 91%. The growth at 10 µM [25] was 108%, the Activity [26] was 98.42% and the Activity [27] was 81.55%. It also gave a growth at 10 µM [28] of 90.8%, a growth at 10 µM [29] of 80.9% and a growth at 10 µM [30] of 76.5%. For the same compound, the growth at 10 µM [31] was 79.5%, the growth at 10 µM [32] was 91% and the growth at 10 µM [33] was 90.3%. For the same compound, the growth at 10 µM [34] was 89.9%, the growth at 10 µM [35] was 109% and the growth at 10 µM [36] was 89.8%. For the same compound, the Activity [37] was 63.01%, the growth at 10 µM [38] was 85.4% and the growth at 10 µM [39] was 74.7%.

— ChEMBL document CHEMBL1165943, “Design and synthesis of new anticancer pyrimidines with multiple-kinase inhibitory effect” (Bioorg Med Chem, 2010)
